An excerpt weighted towards active compounds, which were near 4.6% of everything screened.
OX1R antag-1: blocks the human orexin 1 receptor | O43613 | CHO/OX1R cells, Fluo-8 calcium fluorescence, orexin A | inhibition, % at 5 µM | 330,000 compounds, 0.43% hits | AID 434989;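 active = inhibition above its plate's threshold, mean inhibition of all tested compounds on the plate plus 3 SD, cut at about 37% in these data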;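 also: 0% = orexin A challenge wells and 100% = SB-334867-A antagonist wells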
Target sequence (O43613 whole entry, looked up): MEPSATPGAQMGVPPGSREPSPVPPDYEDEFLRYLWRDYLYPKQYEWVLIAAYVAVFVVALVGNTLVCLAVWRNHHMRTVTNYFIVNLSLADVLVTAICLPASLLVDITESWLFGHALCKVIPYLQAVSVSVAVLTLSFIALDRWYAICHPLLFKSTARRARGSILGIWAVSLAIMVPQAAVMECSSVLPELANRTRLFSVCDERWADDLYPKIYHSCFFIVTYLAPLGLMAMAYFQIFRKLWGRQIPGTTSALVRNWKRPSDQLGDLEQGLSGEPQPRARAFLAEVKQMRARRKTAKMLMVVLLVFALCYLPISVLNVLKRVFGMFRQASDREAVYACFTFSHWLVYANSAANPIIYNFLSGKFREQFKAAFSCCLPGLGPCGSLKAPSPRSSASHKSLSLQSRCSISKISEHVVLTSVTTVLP
TAAR1 antag: human TAAR1 antagonism. CHO RD-HGA16 TAAR1, Fluo-8 calcium fluorescence, antagonist. AID 624466. inhibition, % at 3 µM. Q96RJ0. 360,000 compounds, 1.5% hits;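 active = inhibition above a per-plate cutoff, the mean inhibition of test compounds on that plate plus 3 SD, cut at about 49% in these data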;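 also: 0% = DMSO plus EC80 beta-PEA response and 100% = DMSO alone without agonist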
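Material: RD-HGA16 CHO cells with stable hTAAR1 and Gα16; Dosing: single nominal final test compound concentration of 3 µM; Schedule: seeding 17-24 h prior, 75-min 37 °C, 30-min RT dye loading; Detection: kinetic Fluo-8 calcium fluorescence measurement; Measure: % inhibition from peak post-agonist over basal fluorescence ratio; Benchmarks: vehicle and agonist controls.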
OX1R antag-2: antagonists of human orexin 1 receptor (OX1R); OX1R-expressing cells, FRET antagonist read-out; inhibition, % at 6.6 µM; 330,000 compounds, 1.8% hits; AID 485270; in the data active = inhibition mostly above about 38%, no sharp cut-off; inactive = mostly below about 40%;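 also: 0% = agonist challenge alone and 100% = reference antagonist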
TAAR1 ag: human TAAR1 agonism | CHO RD-HGA16 TAAR1, Fluo-8 calcium fluorescence; vehicle wells 0%, saturating PEA agonist 100% | activation, % at 3 µM | 360,000 compounds, 0.99% hits | AID 624467;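 active = activation above the mean activation of all test compounds in the run plus 3 SD, cut at about 38% in these data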
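System: CHO RD-HGA16 cells carrying human TAAR1 plus Gα16; Incubation: 17-24 h seeding, 75 min 37 °C dye, 30 min RT; Measured by: Fluo-8 fluorescence, 5 s baseline then 140 s kinetic read; Control set: DMSO and PEA EC100; Replication: single well for each compound.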
CHO parental Ca: signal in parental CHO cells, OX1R antagonist counter-screen; parental CHO-K1, ATP-induced calcium, Fluo-8 fluorescence; AID 463079; inhibition, % at 5.6 µM; 330,000 compounds, 0.63% hits;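 active = inhibition above that plate's mean sample inhibition plus 3 SD, cut at about 26% in these data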;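 also: 0% = ATP-challenged DMSO wells and 100% = DMSO wells without ATP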
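Assay system: parental CHO cells; Read-out basis: percent inhibition of ATP-evoked calcium rise, normalized to controls; Benchmarks: ATP and no-ATP DMSO wells; Compound dosing: single nominal dose of 5.6 µM per compound; Signal: Fluo-8 calcium dye fluorescence; Also added: ATP as calcium-mobilizing challenge; Repeats: singlicate.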
GPR7 antag: antagonists of human GPR7 (neuropeptides B/W receptor 1). P48145. GPR7-expressing cells, fluorescence antagonist assay. inhibition, % at 4.4 µM. 290,000 compounds, 1.1% hits; in the data active = inhibition above about 16%, passing the limit was not always enough;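 also: cells stimulated with the agonist NPW; 0% = agonist with vehicle and 100% = vehicle without agonist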
GPR7 antag conf: confirmation of human GPR7 antagonists | 2,400 compounds, 52% hits | shares compounds with GPR7 antag | AID 1952 | GPR7-expressing cells, calcium fluorescence antagonist mode | inhibition, % at 4.4 µM; in the data active = inhibition above about 24%;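 also: stimulated with the GPR7 agonist NPW; 0% = agonist plus vehicle and 100% = vehicle alone without agonist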
MCHR1 antagonist: MCHR1 (human) antagonism in GPR7 counter-screen | shares compounds with GPR7 antag | MCHR1-expressing cells, fluorescence antagonist assay | 2,400 compounds, 62% hits | inhibition, % at 4.4 µM | AID 2148; in the data active = inhibition above about 22%;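 also: 0% = vehicle with agonist and 100% = vehicle without agonist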
* = called active by the depositor; . = no result shown.

SMILES	OX1R antag-1	TAAR1 antag	OX1R antag-2	TAAR1 ag	CHO parental Ca	GPR7 antag	GPR7 antag conf	MCHR1 antagonist
COc1ccc(C(=O)N2CCN(c3nc4cc(C)ccc4cc3C#N)CC2)c(OC)c1	-20	35	20	11	-26	-14	.	.
C=CCOc1ccccc1C(=O)/C=C1/C(=O)Nc2ccccc21	17	12	20	2	33*	37*	59*	82*
O=[N+]([O-])c1ccccc1C(=Nc1ccccc1)c1c(O)cc(O)cc1O	.	-9	.	0	.	.	.	.
O=C(CC[C@H]1O[C@@H](n2ccc(=O)[nH]c2=O)[C@H](O)[C@@H]1O)N[C@H](Cc1ccccc1)C(=O)NCc1cccs1	.	-10	.	8	.	.	.	.
CC(C)C(=O)Nc1ccc(NC(=S)NC(=O)c2cc3ccccc3o2)cc1	-12	23	9	5	-4	11	.	.
NS(=O)(=O)c1cccc(NC(=O)c2cc(=O)c3ccccc3o2)c1	2	-29	21	2	1	5	.	.
O=C(CN1C(=O)NC2(CCCC2)C1=O)OCc1cccc(Br)c1	-4	1	1	13	-27	.	.	.
CC1(C)CC(=O)C=C(c2ccccc2F)C1=O	.	-22	.	2	.	.	.	.
O=C(NCCc1ccccc1F)C1CCCN1S(=O)(=O)c1ccc2ccccc2c1 (centres undefined)	-5	12	18	20	-30	23*	10	22*
CCN(CC)c1nc(Nc2ccccc2)nc(Oc2ccc(=O)n(C)n2)n1	-24	8	7	14	-15	23*	-12	-19
S=C(NCc1ccccc1)NCc1ccccc1Cl	.	4	.	-1	.	3	.	.
CCSc1nccc(-c2nn(-c3ccc(C)cc3)ccc2=O)n1	-30	-18	15	1	-16	23*	10	25*
CC(NCCC1(Cc2ccccc2Cl)CCOC(C)(C)C1)c1cccs1 (centres undefined)	-41	-28	5	6	-29	28*	31*	20
O=C(Cc1ccc(S(=O)(=O)N2CCCCC2)s1)Nc1ccc(F)cc1F	-7	-13	14	1	-4	35*	20	19
Cc1cc(NC(=O)c2ccccc2)n(-c2nc3ccccc3[nH]2)n1	-38	14	5	3	-13	-6	.	.
COc1ccc(CCNC(=O)CCCn2c(=S)[nH]c3ccsc3c2=O)cc1OC	.	-10	.	1	.	.	.	.
CCCC(=O)Nc1nc(-c2ccc(OC)cc2)cs1	-15	2	17	10	-12	22*	24*	36*
C=CCN=C1NC(c2ccc(C(F)(F)F)cc2)C(C(=O)OC)=C(C)N1C (centres undefined)	.	-2	.	2	.	.	.	.
COC(=O)c1cc2c(c3c4cc(C)ccc4n(S(=O)(=O)c4ccc(C)cc4)c13)C(=O)N(Cc1ccccc1OC)C2	.	-27	.	-1	.	.	.	.
O=C(O)c1ccc(CNS(=O)(=O)c2ccc3ccccc3c2)cc1	4	0	23	3	13	23*	6	-4
CCN(CC(=O)Nc1cc(S(=O)(=O)N2CCCCC2)ccc1Cl)Cc1ccccc1	-27	4	15	-1	27	.	.	.
Cc1ccc(C(=O)NCc2ccc3c(c2)OCO3)o1	-15	-13	2	0	-18	28*	0	5
Cc1oc2c(C)c(O)ccc2c(=O)c1-c1cnn(-c2ccccc2)c1	-6	-3	8	4	-2	28*	19	3
Cc1ccc(C)c(N2CCN(CCCNC(=O)CCC(=O)N3CCOc4ccc(Cl)cc43)CC2)c1	-8	3	-4	9	-12	29*	50*	79*
COc1cccc(C(C)(O)c2nc(-c3cc(F)cc(F)c3)cs2)c1 (centres undefined)	.	-7	.	3	.	.	.	.
SMILES	OX1R antag-1	TAAR1 antag	OX1R antag-2	TAAR1 ag	CHO parental Ca	GPR7 antag	GPR7 antag conf	MCHR1 antagonist
Cc1onc(-c2ccccc2)c1C(=O)Nc1nnc(C(C)C)s1	-19	-12	8	0	-9	-9	.	.
Cc1ccc(OCC(=O)NNC(=S)NC(=O)C2CCCCC2)c(C)c1	-28	.	9	.	-10	-6	.	.
CCCCn1nnnc1C(c1cccc2ccccc12)N1CCN(C/C=C/c2ccccc2)CC1 (centres undefined)	.	-27	.	2	.	.	.	.
Cc1onc(-c2ccccc2)c1C(=O)Nc1ncc([N+](=O)[O-])s1	-3	-1	26	8	5	27*	19	37*
O=C1Nc2ccc(S(=O)(=O)N3CCCC3)c3cccc1c23	-8	-4	19	7	-6	-1	.	.
O=c1cc2c(nn1Cc1ccc(F)cc1)-c1ccccc1CC2	-22	12	5	9	-2	35*	1	11
COc1ccc(SCC(=O)Nc2ccc(N3CCN(C)CC3)c(F)c2)cc1	-9	2	11	25	6	-9	.	.
N/N=C(/Cc1nc2ccccc2[nH]1)c1ccc([N+](=O)[O-])cc1	9	26	28	4	0	36*	2	21
O=C(CCSc1nnc(-c2ccco2)o1)Nc1ccccc1	-3	-14	21	15	-6	-2	.	.
C[C@H]1CN([C@@H](C)CO)S(=O)(=O)c2ccc(Br)cc2O[C@H]1CN(C)C(=O)Cc1ccccn1	.	-4	.	5	.	.	.	.
O=c1c2cc(NC(=S)NCCCN3CCC(Cc4ccccc4)CC3)ccc2nc2n1CCCCC2	-4	8	16	27	-6	22*	52*	73*
CC1(C)CSC(=NCc2ccccc2)N1C(=O)c1cccc([N+](=O)[O-])c1	20	25	10	33	2	71*	75*	82*
COc1ccc(NC(=O)COC(=O)c2c3c(nc4ccccc24)CCCC3)cc1Cl	14	67*	75*	9	-2	32*	35*	73*
COCOCCn1cc(CN2CCS(=O)(=O)N(Cc3ccc(-c4ccc(Cl)cc4)cc3)C(CC(C)C)C2=O)nn1 (centres undefined)	.	24	.	5	.	.	.	.
Cc1ccc(NC(=O)C2CCN(S(=O)(=O)c3ccc4c(c3)C(C)(C)C(=O)N4C)CC2)c(C)c1	-15	2	16	3	-7	30*	-1	4
COC(=O)c1cc2c(c3c4cc(OC)ccc4n(S(=O)(=O)c4ccc(OC)cc4)c13)C(=O)N(Cc1ccc(N(C)C)cc1)C2	.	-14	.	0	.	.	.	.
CN(CC(=O)Nc1ccc(F)c(Cl)c1)S(=O)(=O)c1cccc2nsnc12	0	25	33	11	3	-1	.	.

Assay outcomes: PubChem BioAssay, The Scripps Research Institute Molecular Screening Center
